The values below come from ChEMBL document CHEMBL1138488, “Synthesis and biological evaluation of 3,3-difluoropyridine-2,4(1H,3H)-dione and 3-deaza-3-fluorouracil base and nucleoside derivatives” (J Med Chem, 2009).

Molecules are shown by their SMILES. Activity calls are given as the source filed them. The rule behind the calls is not given here.

In data set [1] the test system is Moloney murine sarcoma virus. Briefly: Antiviral activity against Moloney sarcoma virus replication infected in mouse […] cells assessed as virus-induced transformation of cells at <=100 uM measured on day 6 postinfection. Format: functional, organism-based. In a few lines: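 Murine C3H/3T3 embryo fibroblasts were grown to confluency and infected with Moloney murine sarcoma virus at 75 focus-forming units. Compound concentrations were then added, and virus-induced transformation was examined microscopically at day 6 postinfection.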

A short description of data set [2]: Cytostatic activity against human Molt4/C8 cells after 3 days by Coulter counting analysis. Format: ADME, cell-based, MOLT-4. In a few lines:
(§1)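 Molt4/C8 or CEM lymphocytes were seeded at 75000 cells per well with varying compound concentrations. Viable cells were counted by Coulter counter after 3 days. CC₅₀ is the concentration inhibiting cell proliferation by 50%.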

Data set [3] concerns Mammalian orthoreovirus 3. The data set is described as follows: Antiviral activity against Reovirus 3 infected in african green monkey Vero cells assessed as inhibition of virus-induced cytopathic effect at <=100 uM. The data set is classed as functional, organism-based.
In data set [4] the test system is Human alphaherpesvirus 1. Briefly: Antiviral activity against HSV1 KOS infected in HEL cells assessed as virus-induced cytopathic effect at <=100 uM. Format: functional, organism-based.
Data set [5] has as its system Human immunodeficiency virus 1. The data set is described as follows: Antiviral activity against HIV1 3B replication in human CEM cells assessed as virus-induced giant cell formation at <=100 uM after 4 days. The data set is classed as functional, organism-based. Conditions: CCRF-CEM. The procedure, abridged: (§2)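 CEM cells (~3 × 10⁵ cells/cm³) were infected with 100 CCID₅₀/mL of HIV-1(III_B) or HIV-2(ROD) and seeded into wells containing compound dilutions. After 4 days at 37 °C, virus-induced giant cell formation was examined microscopically.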

The test system of a further data set is Coxsackievirus B4. Briefly: Antiviral activity against Coxsackievirus B4 infected in human HeLa cells assessed as inhibition of virus-induced cytopathic effect at <=100 uM. The data set is classed as functional, organism-based. In a few lines: (§3)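 Confluent cell monolayers were inoculated with 100 CCID₅₀ of virus, and virus was adsorbed for 1 h. Residual virus was then removed and cells were incubated with serial compound concentrations ([…], ... µM). Cytopathicity was scored once it reached completion in untreated virus-infected control cultures.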

A further data set concerns Punta Toro virus. The data set is described as follows: Antiviral activity against Punta Toro virus infected in african green monkey Vero cells assessed as inhibition of virus-induced cytopathic effect at <=100 uM. Format: functional, organism-based. In a few lines: as §3
(In general: Cytopathic effects are the visible damage that an infection or toxin causes in cultured cells.)

A further data set deals with Sindbis virus. Briefly: Antiviral activity against Sindbis virus infected in african green monkey Vero cells assessed as inhibition of virus-induced cytopathic effect at <=100 uM. The data set is classed as functional, organism-based. In a few lines: as §3
The next data set deals with CCRF-CEM. Briefly: Cytostatic activity against human CEM cells at <=500 uM after 3 days by Coulter counting analysis. Format: cell-based. The note with it: 72 h. The procedure, abridged:
as §1

The subject of the next data set is Vaccinia virus. Briefly: Antiviral activity against Vaccinia virus infected in HEL cells assessed as inhibition of virus-induced cytopathic effect at <=100 uM. The data set is classed as functional, organism-based. The note with it: Orthopoxvirus vaccinia.
The test system of data set [6] is Respiratory syncytial virus. The data set is described as follows: Antiviral activity against Respiratory syncytial virus infected in human HeLa cells assessed as inhibition of virus-induced cytopathic effect at <=100 uM. Format: functional, organism-based. In a few lines: as §3
Data set [7] deals with Human immunodeficiency virus 2. The data set is described as follows: Antiviral activity against HIV2 ROD replication in human CEM cells assessed as virus-induced giant cell formation at <=100 uM after 4 days. Format: functional, organism-based. The note with it: CCRF-CEM. In a few lines:
as §2

Data set [8] in a line: Cytostatic activity against human Molt4/C8 cells at <=500 uM after 3 days by Coulter counting analysis. The data set is classed as ADME, cell-based. The note with it: molt-4, 72 h. In a few lines: as §1
The subject of another data set is Human alphaherpesvirus 2. Briefly: Antiviral activity against HSV2 strain G infected in HEL cells assessed as virus-induced cytopathic effect at <=100 uM. Format: functional, organism-based.
Data set [9] has as its system Human betaherpesvirus 5. The data set is described as follows: Antiviral activity against HCMV Davis infected in HEL cells assessed as inhibition of virus-induced cytopathic effect at <=100 uM. The data set is classed as functional, organism-based. The procedure, abridged:
as §3

Data set [10] concerns Vesicular stomatitis virus. Briefly: Antiviral activity against Vesicular stomatitis virus infected in human HeLa cells assessed as inhibition of virus-induced cytopathic effect at <=100 uM. Format: functional, organism-based.
Data set [11] deals with Human betaherpesvirus 5. Briefly: Antiviral activity against HCMV AD169 infected in HEL cells assessed as inhibition of virus-induced cytopathic effect at <=100 uM. The data set is classed as functional, organism-based. In a few lines:
as §3

The test system of data set [12] is Human alphaherpesvirus 1. The data set is described as follows: Antiviral activity against acyclovir-resistant […] kinase-deficient HSV1 KOS infected in HEL cells assessed as virus-induced cytopathic effect at <=100 uM. The data set is classed as functional, organism-based.
A further data set concerns Human respirovirus 3. Briefly: Antiviral activity against Parainfluenza virus type 3 infected in african green monkey Vero cells assessed as inhibition of virus-induced cytopathic effect at <=100 uM. Format: functional, organism-based. In a few lines: as §3
For data set [13], the system named is Human alphaherpesvirus 3. Briefly: Antiviral activity against thymidine kinase expressing Varicella zoster virus Oka infected in human HEL cells assessed as inhibition of virus-induced cytopathic effect at <=100 uM. The data set is classed as functional, organism-based. The procedure, abridged:
as §3

The subject of data set [14] is Vesicular stomatitis virus. The data set is described as follows: Antiviral activity against Vesicular stomatitis virus infected in HEL cells assessed as inhibition of virus-induced cytopathic effect at <=100 uM. The data set is classed as functional, organism-based.
The subject of another data set is L1210. Briefly: Cytostatic activity against mouse L1210 cells at <=500 uM after 2 days by Coulter counting analysis. The data set is classed as ADME, cell-based. Conditions: l1210, 48 h. In a few lines:
(§4)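 Murine leukemia L1210 cells were seeded at 50000 cells per well with varying compound concentrations. Viable cell number was counted by Coulter counter after 2 days.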

The nature of data set [15]: Cytostatic activity against human CEM cells after 3 days by Coulter counting analysis. The data set is classed as cell-based, CCRF-CEM. The procedure, abridged:
as §1

The nature of data set [16]: Cytostatic activity against mouse L1210 cells after 2 days by Coulter counting analysis. Format: ADME, cell-based. In a few lines: as §4
In data set [17] the test system is Human alphaherpesvirus 3. The data set is described as follows: Antiviral activity against thymidine kinase deficient Varicella zoster virus 07/1 infected in human HEL cells assessed as inhibition of virus-induced cytopathic effect at <=100 uM. The data set is classed as functional, organism-based. The procedure, abridged: as §3

With `O=c1c(F)c(O)ccn1[C@@H]1O[C@H](CO)[C@@H](O)[C@H]1O`, the result (in data set [1]; in [3]; in the data set on Human alphaherpesvirus 1 [4]; in data set [5]; in the data set on Coxsackievirus B4; with Punta Toro virus) was inactive. For the same compound, the result (in the data set on Sindbis virus; in the data set with Vaccinia virus; in [6]; in [7]; with Human alphaherpesvirus 2; in the data set with Human betaherpesvirus 5 [9]) was inactive. Besides, the outcome (in [10]; with Human betaherpesvirus 5 [11]; with Human alphaherpesvirus 1 [12]; in the data set on Human respirovirus 3; in the data set with Human alphaherpesvirus 3 [13]; in [14]) was inactive. The outcome in the data set on Human alphaherpesvirus 3 [17] was inactive. For the same compound, the CC50 at 72 h was 4.4 µM in [2] and 9.6 µM in [15]. The Activity entry (in the data set with CCRF-CEM; in [8]; in the data set with L1210) was “Not Active” each time. Besides, in data set [16], it took 6.7 µM to reach half-maximal cytotoxicity (CC50 at 48 h).
In the case of `NC(=O)Cc1ccn([C@@H]2O[C@H](CO)[C@@H](O)[C@H]2O)c(=O)c1F`, the result (in data set [1]; in data set [3]; in the data set with Human alphaherpesvirus 1 [4]; in [5]; in the data set on Coxsackievirus B4; in the data set on Punta Toro virus) was inactive. The result (with Sindbis virus; in the data set on Vaccinia virus; in data set [6]; in data set [7]; with Human alphaherpesvirus 2; with Human betaherpesvirus 5 [9]) was inactive. Moreover, the result (in data set [10]; with Human betaherpesvirus 5 [11]; with Human alphaherpesvirus 1 [12]; in the data set with Human respirovirus 3; in the data set with Human alphaherpesvirus 3 [13]; in [14]) was inactive. Besides, the result in the data set with Human alphaherpesvirus 3 [17] was inactive. Also, the Activity result (in the data set on CCRF-CEM; in data set [8]; with L1210) was “Not Active” each time.
In the case of `CC1(O)C=CN([C@H]2C[C@H](O)[C@@H](CO)O2)C(=O)C1(F)F` (some centres undefined), the outcome (in data set [1]; in [3]; in the data set on Human alphaherpesvirus 1 [4]; in [5]; in the data set on Coxsackievirus B4; in the data set with Punta Toro virus) was inactive. Also, the outcome (in the data set with Sindbis virus; in the data set with Vaccinia virus; in data set [6]; in [7]; with Human alphaherpesvirus 2; with Human betaherpesvirus 5 [9]) was inactive. The result (in data set [10]; in the data set on Human betaherpesvirus 5 [11]; with Human alphaherpesvirus 1 [12]; in the data set with Human respirovirus 3; in the data set on Human alphaherpesvirus 3 [13]; in data set [14]) was inactive. The result in the data set with Human alphaherpesvirus 3 [17] was inactive. Moreover, the Activity result (in the data set with CCRF-CEM; in data set [8]; in the data set with L1210) was “Not Active” each time.

The term CC50 denotes the concentration at which the toxic effect on the cells reaches its halfway point.
